Reference: ChEMBL document CHEMBL1921792, “Synthesis and anticonvulsant activity of trans- and cis-2-(2,6-dimethylphenoxy)-N-(2- or 4-hydroxycyclohexyl)acetamides and their amine analogs” (Bioorg Med Chem, 2011)
The source made the active and inactive calls. The rule behind the calls is not given here.

Legend:
Mus musculus [1] = test: Neurotoxicity in mouse assessed as inability to maintain equilibrium on rotarod at 100 mg/kg, ip after 0.5 hrs by rotarod test; assay type: toxicity, organism-based; set-up: dose 100 mg/kg, route intraperitoneal; conditions: in vivo
Outline: (§1)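 Drug given ip to mice as a suspension in 0.5% methylcellulose. At the stated time after dosing, each mouse was placed on a 1 inch knurled rod turning at 6 rpm. Neurotoxicity = inability to stay balanced at least 1 min in each of three trials. Scored as animals toxic/animals tested in small groups.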

Mus musculus [2] = test: Neurotoxicity in mouse assessed as inability to maintain equilibrium on rotarod at 300 mg/kg, ip after 0.5 hrs by rotarod test; assay type: toxicity, organism-based; set-up: dose 300 mg/kg, route intraperitoneal; conditions: in vivo; outline: as §1
Mus musculus [3] = test: Neurotoxicity in ip dosed mouse assessed as inability to maintain equilibrium on rotarod by rotarod test; assay type: toxicity, organism-based; conditions: in vivo
Outline: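 Mice dosed ip with a suspension in 0.5% methylcellulose, then placed on a 1 inch knurled plastic rod rotating at 6 rpm. Toxicity = failure to keep equilibrium for at least 1 min in each of three trials.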

Mus musculus [4] = test: Anticonvulsant activity in ip dosed mouse assessed as protection against maximal electric shock-induced seizures; assay type: functional
Mus musculus [5] = species: Mus musculus; test: Protective index, ratio of TD50 for neurotoxicity in mouse to ED50 for inhibition of maximal electroshock-induced seizures in mouse; assay type: functional
Mus musculus [6] = test: Neurotoxicity in mouse assessed as inability to maintain equilibrium on rotarod at 300 mg/kg, ip after 0.25 hrs using rotarod test; assay type: toxicity, organism-based; set-up: dose 300 mg/kg, route intraperitoneal; conditions: in vivo; outline: as §1
Mus musculus [7] = test: Neurotoxicity in mouse assessed as inability to maintain equilibrium on rotarod at 300 mg/kg, ip after 0.5 hrs using rotarod test; assay type: toxicity, organism-based; set-up: dose 300 mg/kg, route intraperitoneal; conditions: in vivo; outline: as §1
Mus musculus [8] = test: Neurotoxicity in mouse assessed as inability to maintain equilibrium on rotarod at 300 mg/kg, ip after 2 hrs using rotarod test; assay type: toxicity, organism-based; set-up: dose 300 mg/kg, route intraperitoneal; conditions: in vivo; outline: as §1
Mus musculus [9] = test: Neurotoxicity in mouse assessed as inability to maintain equilibrium on rotarod at 300 mg/kg, ip after 4 hrs using rotarod test; assay type: toxicity, organism-based; set-up: dose 300 mg/kg, route intraperitoneal; conditions: in vivo; outline: as §1
Mus musculus [10] = test: Anticonvulsant activity in mouse assessed as protection against maximal electric shock-induced seizures at 100 mg/kg, ip after 4 hrs; assay type: functional, organism-based; set-up: dose 100 mg/kg
Outline: (§2)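 Phase I maximal electroshock screen in mice. Compound given ip as a suspension in 0.5% methylcellulose at 30, 100 or 300 mg/kg, tested at 30 min and 4 h. Small groups (1–8); result is number protected/number tested.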

Mus musculus [11] = test: Anticonvulsant activity in mouse assessed as protection against maximal electric shock-induced seizures at 100 mg/kg, ip after 0.5 hrs; assay type: functional, organism-based; set-up: dose 100 mg/kg; outline: as §2
Mus musculus [12] = test: Anticonvulsant activity in mouse assessed as protection against maximal electric shock-induced seizures at 30 mg/kg, ip after 0.5 hrs; assay type: functional, organism-based; set-up: dose 30 mg/kg; outline: as §2
Mus musculus [13] = test: Anticonvulsant activity in mouse assessed as protection against maximal electric shock-induced seizures at 30 mg/kg, ip after 4 hrs; assay type: functional, organism-based; set-up: dose 30 mg/kg; outline: as §2
Mus musculus [14] = test: Anticonvulsant activity in mouse assessed as protection against maximal electric shock-induced seizures at 300 mg/kg, ip after 0.5 hrs; assay type: functional, organism-based; set-up: dose 300 mg/kg; outline: as §2
Mus musculus [15] = test: Anticonvulsant activity in mouse assessed as protection against maximal electric shock-induced seizures at 300 mg/kg, ip after 4 hrs; assay type: functional, organism-based; set-up: dose 300 mg/kg; outline: as §2
Mus musculus [16] = test: Anticonvulsant activity against subcutaneous pentylenetetrazole-induced seizures in mouse at 30 mg/kg, ip after 0.5 hrs; assay type: functional, organism-based; set-up: dose 30 mg/kg
Outline: (§3)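 Phase I screen in mice. Compound given ip as a suspension in 0.5% methylcellulose, read at 30 min and 4 h. Pentylenetetrazole 85 mg/kg in 0.9% NaCl was injected sc into the posterior midline and animals watched ≥30 min. Protection meant no clonic spasm lasting ≥5 s. Groups of 1–8 animals; result is protected/tested.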

Mus musculus [17] = test: Anticonvulsant activity against subcutaneous pentylenetetrazole-induced seizures in mouse at 30 mg/kg, ip after 4 hrs; assay type: functional, organism-based; set-up: dose 30 mg/kg; outline: as §3
Mus musculus [18] = test: Anticonvulsant activity against subcutaneous pentylenetetrazole-induced seizures in mouse at 100 mg/kg, ip after 0.5 hrs; assay type: functional, organism-based; set-up: dose 100 mg/kg; outline: as §3
Mus musculus [19] = test: Anticonvulsant activity against subcutaneous pentylenetetrazole-induced seizures in mouse at 100 mg/kg, ip after 4 hrs; assay type: functional, organism-based; set-up: dose 100 mg/kg; outline: as §3
Mus musculus [20] = test: Anticonvulsant activity against subcutaneous pentylenetetrazole-induced seizures in mouse at 300 mg/kg, ip after 0.5 hrs; assay type: functional, organism-based; set-up: dose 300 mg/kg; outline: as §3
Mus musculus [21] = test: Anticonvulsant activity against subcutaneous pentylenetetrazole-induced seizures in mouse at 300 mg/kg, ip after 4 hrs; assay type: functional, organism-based; set-up: dose 300 mg/kg; outline: as §3
Rattus norvegicus [22] = test: Anticonvulsant activity in rat assessed as protection against maximal electric shock-induced seizures at 30 mg/kg, po after 0.5 hrs; assay type: functional, organism-based; set-up: dose 30 mg/kg
Outline: (§4)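 MES test in rats dosed orally at 30 mg/kg as a suspension in 0.5% methylcellulose, read at 0.25–4 h. Four rats per time point; result is protected/tested.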

Rattus norvegicus [23] = test: Anticonvulsant activity in rat assessed as protection against maximal electric shock-induced seizures at 30 mg/kg, po after 1 hr; assay type: functional, organism-based; set-up: dose 30 mg/kg; outline: as §4
Rattus norvegicus [24] = test: Anticonvulsant activity in rat assessed as protection against maximal electric shock-induced seizures at 30 mg/kg, po after 2 hrs; assay type: functional, organism-based; set-up: dose 30 mg/kg; outline: as §4
Rattus norvegicus [25] = test: Anticonvulsant activity in rat assessed as protection against maximal electric shock-induced seizures at 30 mg/kg, po after 4 hrs; assay type: functional, organism-based; set-up: dose 30 mg/kg; outline: as §4

Cc1cccc(C)c1OCC(=O)NC1CCCCC1O.Cl (racemic; 4)
Activity (Mus musculus [1]): Non-toxic
Activity (Mus musculus [2]): Non-toxic
TD50 (Mus musculus [3]): 117.73 mg/kg
ED50 (Mus musculus [4]): 78.83 mg/kg
Ratio TD50/ED50 (Mus musculus [5]): 1.493
Activity (Mus musculus [6]): Toxic
Activity (Mus musculus [7]): Toxic
Activity (Mus musculus [8]): Non-toxic
Activity (Mus musculus [9]): Non-toxic

Cc1cccc(C)c1OCC(=O)NC1CCCCC1O (racemic; 4)
Activity (Mus musculus [10]): inactive
Activity (Mus musculus [11]): inactive
Activity (Mus musculus [12]): inactive
Activity (Mus musculus [13]): inactive
Activity (Mus musculus [14]): Active
Activity (Mus musculus [15]): inactive
Activity (Mus musculus [16]): inactive
Activity (Mus musculus [17]): inactive
Activity (Mus musculus [18]): inactive
Activity (Mus musculus [19]): inactive
Activity (Mus musculus [20]): inactive
Activity (Mus musculus [21]): inactive
Activity (Rattus norvegicus [22]): inactive
Activity (Rattus norvegicus [23]): inactive
Activity (Rattus norvegicus [24]): inactive
Activity (Rattus norvegicus [25]): inactive
